Data set [1] has as its system Leishmania tropica. In words: Antileishmanial activity against Leishmania tropica MHOM/IT/2012/ISS3130 promastigotes after 72 hrs by MTT assay. The format is functional, organism-based. The following applies: MHOM/IT/2012/ISS3130, 72 h. In short, it runs like this: (§1)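 Promastigotes grown in Schneider's medium with 10% FCS at 22 °C. Assay in RPMI with 10% FCS, 20 mM Hepes and 2 mM glutamine, 5×10⁶ parasites/mL, seven serial dilutions from DMSO stocks, 72 h at 22 °C. MTT added for 3 h, pellet lysed in SDS/DMF, A550 read against 650 nm reference. IC50 given as mean of separate duplicate experiments; amphotericin B as reference.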

In data set [2] the test system is Leishmania infantum. Briefly: Antileishmanial activity against Leishmania infantum MHOM/TN/1980/IPT-1 amastigotes infected in Balb/c mouse assessed as reduction in liver parasite load at 5 mg/kg, sc administered for 5 days measured post last dose relative to control. The format is functional. On the set-up: scale not given: the % may be the effect or the level left. A digest of the protocol:
(§2)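 Balb/c mice (18-20 g) inoculated via tail vein with 2×10⁶ semi-purified L. infantum IPT-1 amastigotes. Dosing p.o. (0.1% Tween/0.5% HEC in water, or water) or s.c. (sunflower oil, or water) for 4 or 5 consecutive days from day 9 post-infection. On day 13 or 14, liver weight × amastigotes per liver cell gives relative load, expressed versus the untreated control group mean.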

Data set [3] in a line: Selectivity index, ratio of IC50 for PMA-differentiated human THP1 cells to IC50 for Leishmania infantum MHOM/TN/80/IPT1 promastigotes. Format: toxicity. The conditions noted are these: read-out: Ratio IC50.
For data set [4], the system named is Mus musculus. Briefly: Toxicity in C57Bl/6 mouse assessed as effect on normal appearance at 300 mg/kg, po administered as single dose measured twice daily up to 30 days. Format: organism-based. The following applies: in vivo, 720 h. In short, it runs like this: (§3)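 Healthy female C57Bl/6 mice, groups of four or five, received one oral dose. Compound was first dissolved in DMSO, then suspended in 0.5% hydroxyethylcellulose-0.1% Tween 80. Behaviour and appearance were checked twice daily for 30 days. A dose counted as tolerated if all mice survived 30 days with normal appearance and behaviour.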

For data set [5], the system named is Leishmania infantum. In words: Antileishmanial activity against Leishmania infantum MHOM/TN/1980/IPT-1 amastigotes infected in Balb/c mouse assessed as reduction in liver parasite load at 10 mg/kg, sc administered for 4 days measured post last dose relative to control. The format is functional. On the set-up: scale not given: the % may be the effect or the level left. In short, it runs like this: as §2

Data set [6] relates to Mus musculus. Briefly: Toxicity in C57Bl/6 mouse assessed as survival at 300 mg/kg, po administered as single dose measured twice daily up to 30 days. The format is organism-based. The following applies: in vivo, 720 h. A digest of the protocol:
as §3

The subject of data set [7] is Mus musculus. In words: Toxicity in C57Bl/6 mouse assessed as effect on normal behavior at 300 mg/kg, po administered as single dose measured twice daily up to 30 days. The conditions noted are these: in vivo, 720 h. Format: organism-based. In short, it runs like this: as §3
Data set [8] relates to THP-1. In words: Cytotoxicity against PMA-differentiated human THP1 cells after 72 hrs by MTT assay. The following applies: THP-1, 72 h. The format is cell-based. In short, it runs like this: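 THP-1 cells at 5×10⁵ cells/mL, differentiated with 0.1 μM PMA for 48 h, then exposed to serial dilutions for 72 h. Viability read by MTT; IC50 for growth inhibition. Duplicate experiments, mean reported.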
On the technique in general: Tetrazolium dyes change colour on reduction, which living cells bring about.

Data set [9] in a line: Selectivity index, ratio of IC50 for PMA-differentiated human THP1 cells to IC50 for amastigote stage of Leishmania infantum infected in PMA-differentiated human THP1 cells. The conditions noted are these: read-out: Ratio IC50. The format is toxicity.
The test system of data set [10] is Mus musculus. Briefly: Toxicity in Balb/c mouse infected with Leishmania infantum MHOM/TN/1980/IPT-1 amastigotes assessed as death at 100 mg/kg, administered for 4 days measured on day 10 to 12. Format: organism-based. The conditions noted are these: in vivo, 96 h.
In data set [11] the test system is Leishmania infantum. In words: Antileishmanial activity against Leishmania infantum MHOM/TN/1980/IPT-1 amastigotes infected in sc dosed Balb/c mouse assessed as reduction in liver parasite load administered for 4 to 5 days measured post last dose. Format: functional, organism-based. In short, it runs like this: (§4)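 Balb/c mice (18-20 g) inoculated via tail vein with 2×10⁶ semi-purified L. infantum IPT-1 amastigotes. Dosing p.o. (0.1% Tween/0.5% HEC in water, or water) or s.c. (sunflower oil, or water) for 4 or 5 consecutive days from day 9 post-infection.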

The test system of data set [12] is Leishmania infantum. In words: Antileishmanial activity against Leishmania infantum MHOM/TN/1980/IPT-1 amastigotes infected in Balb/c mouse assessed as reduction in liver parasite load at 100 mg/kg, po administered for 4 days measured post last dose relative to control. Format: functional. On the set-up: scale not given: the % may be the effect or the level left. In short, it runs like this: as §4

For data set [13], the system named is Leishmania infantum. Briefly: Antileishmanial activity against amastigote stage of Leishmania infantum infected in PMA-differentiated human THP1 cells assessed as inhibition of parasite growth at 0.5 uM after 72 hrs by Giemsa staining based light microscopy relative to control. The format is functional. The following applies: THP-1, 72 h. In short, it runs like this:
(§5)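 THP-1 cells at 5×10⁵ cells/mL differentiated with 0.1 μM PMA for 48 h, then infected with metacyclic L. infantum promastigotes (1:10 macrophage:parasite) for 24 h. Washed monolayers exposed to compound for 72 h, methanol-fixed and Giemsa-stained. Percent infected macrophages versus untreated scored by light microscopy, and IC50 derived. Single-concentration values are means of two or three experiments, IC50 of two.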

Data set [14] deals with BMDM. In words: Induction of nitric oxide production in IFNgamma-primed mouse BMDM measured after 24 hrs by Griess assay. Format: functional, cell-based. (In general: Griess reagent forms a coloured azo dye with nitrite.)
Data set [15] in a line: Selectivity index, ratio of IC50 for PMA-differentiated human THP1 cells to IC50 for Leishmania tropica MHOM/IT/2012/ISS3130 promastigotes. Format: toxicity. The following applies: read-out: Ratio IC50.
Data set [16] has as its system Leishmania infantum. Briefly: Antileishmanial activity against Leishmania infantum MHOM/TN/80/IPT1 promastigotes after 72 hrs by MTT assay. Format: functional, organism-based. The following applies: MHOM/TN/80/IPT1, 72 h. A digest of the protocol:
as §1

Data set [17] concerns Leishmania infantum. In words: Antileishmanial activity against amastigote stage of Leishmania infantum infected in PMA-differentiated human THP1 cells assessed as inhibition of parasite growth after 72 hrs by Giemsa staining based light microscopy. The format is functional, organism-based. The conditions noted are these: THP-1, 72 h. In short, it runs like this:
as §5

For data set [18], the system named is Leishmania infantum. Briefly: Antileishmanial activity against Leishmania infantum MHOM/TN/1980/IPT-1 amastigotes infected in Balb/c mouse assessed as reduction in liver parasite load at 60 mg/kg, po administered for 4 days measured post last dose relative to control. On the set-up: scale not given: the % may be the effect or the level left. Format: functional. In short, it runs like this: as §2

The test system of data set [19] is BMDM. Briefly: Induction of reactive oxygen species production in IFNgamma-primed mouse BMDM measured after 24 hrs by H2DCFDA probe based assay. Format: functional, cell-based.
The test system of data set [20] is Leishmania infantum. Briefly: Antileishmanial activity against Leishmania infantum MHOM/TN/1980/IPT-1 amastigotes infected in po dosed Balb/c mouse assessed as reduction in liver parasite load administered for 4 to 5 days measured post last dose. The format is functional, organism-based. A digest of the protocol:
as §4

For the compound `Cl.Cl.Cl.Cl.Clc1ccc2c(NCCCN3CCN(CCCNCCC45CC6CC(CC(C6)C4)C5)CC3)ccnc2c1`, the IC50 in [1] amounted to 510 nM; in [8], 1000 nM; in data set [16] it was 520 nM; in data set [17], 310 nM. For the same compound, the Activity in [2] was 57%; in data set [4], “Non-Toxic”; in data set [5], 81%; in data set [6] it was “Non-Toxic”; in data set [7] it was “Non-Toxic”; in data set [10], “Toxic”. The Activity entry in data set [11] is “Dose-dependent effect”; in [12], 100%; in data set [14] it was “Dose-dependent effect”; in data set [18] it was 96%; in [19], “Dose-dependent effect”; in data set [20] it was “Dose-dependent effect”. The selectivity ratio came to 1.9 in data set [3], 3.22 in data set [9] and 2 in data set [15]. In [13], the inhibition at 0.5 µM amounted to 72.2%.

Take `Fc1ccc2scc(-c3ccc(CNCCCCNc4ccnc5ccccc45)cc3)c2c1`: the IC50 in [1] came to 1020 nM; in data set [8], 2350 nM; in data set [16] it was 1240 nM; in data set [17], 650 nM. Also, the selectivity ratio in data set [3] was 1.9; in data set [9], 3.61; in data set [15], 2.3. Further, the Activity result in [6] is “Toxic”. In [13], the inhibition at 0.5 µM worked out at 42.7%.

Take `C[C@@H]1[C@H](O)[C@@H](C)/C=C/C=C/C=C/C=C/C=C/C=C/C=C/[C@H](O[C@@H]2O[C@H](C)[C@@H](O)[C@H](N)[C@@H]2O)C[C@@H]2O[C@](O)(C[C@@H](O)C[C@@H](O)[C@H](O)CC[C@@H](O)C[C@@H](O)CC(=O)O[C@H]1C)C[C@H](O)[C@H]2C(=O)O` [AMPHOTERICIN B]: the half-maximal inhibitory concentration (IC50) was 140 nM in [1], above 10800 nM in [8], 130 nM in data set [16] and 210 nM in data set [17]. The selectivity ratio in data set [3] was above 83.1; in data set [9] it was above 51.4; in data set [15], above 77.1. Besides, the inhibition at 0.5 µM in [13] was determined as 95.5%.

As a reminder, the IC50 is the concentration at which inhibition is half-maximal. The inhibition is the percentage by which the read-out fell short of the control.

Values taken from ChEMBL document CHEMBL4196114 (ACS Med Chem Lett, 2018).
